Reference: PubChem BioAssay
Results filed as inconclusive are left out.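 The calls were made as follows, unless noted: active = growth inhibition above 25% in both replicates, a cutoff set 3 SD above the mean; inconclusive = above 25% in only one replicate; inactive = the rest.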

Columns and labels:
[1] = S. cerevisiae growth inhibition in permissive medium (OD615), pilot counter-assay for S. cerevisiae lifespan shortening project, permissive growth control (AID 705); conditions: OD615, 24 h, at 10 µM, stronger effect = higher value
In short: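 Material: engineered DeaD yeast; Compound: one dose 10 µM, DMSO 0.25% final; Detection: absorbance (optical density) at 615 nm; Buffer or medium: permissive raffinose/galactose medium; Timing: 24 h exposure, 30 °C.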

[2] = S. cerevisiae growth inhibition in restrictive medium, OD615, pilot screen, restrictive growth control, yeast lifespan reduction project (AID 706;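 active = growth inhibition above a set limit, 3 SD over mean compound inhibition, in both replicates, cut at about 43% in these data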;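 also: modified DeaD lifespan yeast strain shifted to restrictive glucose medium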); conditions: OD615, 48 h, at 10 µM, stronger effect = higher value
In short: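 Buffer or medium: restrictive glucose medium (CSMM-D); test system: modified S. cerevisiae; doses: single dose of 10 µM compound final, 0.25% DMSO; schedule: 48 h compound exposure at 30 °C; detection: absorbance (optical density) measured at 615 nm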

[3] = doxorubicin toxicity protection in MRP-1 cells – H69AR cells, CellTiter-Glo, duplicate, MRP-1 activator project, pilot screen (AID 807;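 active = viability increase at or above a cutoff of the median across tested compounds plus 3 SD, cut at about 8.5% in these data, passing the limit was not always enough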;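 also: compound pretreatment 18-22 h then 72 h combined with doxorubicin; 0% = doxorubicin alone and 100% = vehicle without doxorubicin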); conditions: H69AR viability with doxorubicin, CellTiter-Glo luminescence; at 10 µM; stronger effect = higher value
[4] = viability of HCT116 without oncogenic beta-catenin – human colon tumor cells, pilot screen (AID 823;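 active = cell viability at or below a set limit in both duplicate runs, the limit being the all-compound median minus 4 SD, cut at about 23% in these data, passing the limit was not always enough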;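 also: 0% = wells killed by 20 µM Hyamine and 100% = untreated DMSO cell wells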); conditions: HCT116 beta-catenin knockout viability, CellTiter-Glo, 60 h; at 10 µM; stronger effect = lower value
[5] = viability of PTEN-null HCT116 cells – cell-based, HCT116 clonal line, CellTiter-Glo, pilot screen (AID 824;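 active = viability at or below 27.92% in each of two runs, the all-compound median minus 4 SD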;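 also: 0% = 20 µM Hyamine control and 100% = vehicle cell control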); conditions: HCT116 PTEN-deleted viability, 60 h, at 10 µM, stronger effect = lower value
[6] = RAM pathway blockade in budding yeast – dse1pr::URA3 reporter, 5-FOA selection, pilot screen (AID 869;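 active = inhibition over a set limit, the all-compound mean plus 3 SD, in both replicate runs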;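 also: 0% = DMSO wells with no growth and 100% = 10 µM 1-NA-PP1 with full growth; RAM network block rescues cells from 5-FOA so hits raise OD615 growth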); conditions: S. cerevisiae dse1pr::URA3 5-FOA growth, OD615, 2 d; at 10 µM; stronger effect = higher value; strain carries analog-sensitive mutant Cbk1 kinase
[7] = RAM signaling pathway blockade in yeast – S. cerevisiae, Pdr1DBD-CYC8 efflux-inhibited sensitized strain, primary screen (AID 1298;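 active = RAM network inhibition above 8.4% in each of two replicates, 3 SD over the compound average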;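 also: 0% = DMSO untreated cells without growth and 100% = 10 µM 1-NA-PP1 full growth; higher means more yeast growth rescued from 5-FOA killing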); conditions: S. cerevisiae cbk1-as DSE1-URA3 strain, 5-FOA growth OD615, 2 d; at 50 µM; stronger effect = higher value

CCOC(=O)c1ccc(NC(=O)CSc2nc(C)cc(=O)[nH]2)cc1
inactive: growth inhibition [1] -7.82% | growth inhibition [2] 8.13% | viability increase [3] -1.06% | viability [4] 98.5% | viability [5] 100% | inhibition [6] -0.79% | RAM network inhibition [7] 0.78%

CCN1C(=O)NC(c2cccnc2)C(C(=O)OC)=C1C (centres undefined)
inactive: growth inhibition [1] -17.7% | growth inhibition [2] -5.54% | viability increase [3] -1.3% | viability [4] 99.5% | viability [5] 99.9% | inhibition [6] 0.735% | RAM network inhibition [7] 0.25%

Cn1c(Cn2c(=O)sc3ccccc32)nnc1SCC(=O)NCCc1ccccc1
inactive: growth inhibition [1] -10% | growth inhibition [2] -16.2% | viability increase [3] -0.09% | viability [4] 100% | viability [5] 105% | inhibition [6] 2.5% | RAM network inhibition [7] 3.42%

Cn1c(Cn2c(=O)sc3ccccc32)nnc1SCc1cccc(F)c1
inactive: growth inhibition [1] -7.92% | growth inhibition [2] 2.12% | viability increase [3] -0.5% | viability [4] 71.1% | viability [5] 69.7% | inhibition [6] 3.43% | RAM network inhibition [7] 7.87%

CC1CCCN(c2nc3c(c(=O)[nH]c(=O)n3C)n2CCSc2ncccn2)C1 (centres undefined)
inactive: growth inhibition [1] -2.51% | growth inhibition [2] 2.04% | viability increase [3] -3.17% | viability [4] 97% | viability [5] 96.8% | inhibition [6] 1.14% | RAM network inhibition [7] 2.7%

CN(CCNC(=O)Cn1c(=O)sc2ccccc21)Cc1ccccc1
inactive: growth inhibition [1] -1.18% | growth inhibition [2] -7.1% | viability increase [3] -5.12% | viability [4] 77.7% | viability [5] 82.3% | inhibition [6] 1.27% | RAM network inhibition [7] -1.1%

CC1CCN(S(=O)(=O)c2ccc3c(c2)oc(=O)n3CC(=O)NCc2ccc3c(c2)OCO3)CC1
inactive: growth inhibition [1] -1.64% | growth inhibition [2] -15.8% | viability increase [3] 4.02% | viability [4] 81.4% | viability [5] 76.7% | inhibition [6] 3.27% | RAM network inhibition [7] 2.06%

CCn1cc(C(=O)NC2CCCCCC2)c(=O)c2cc(S(=O)(=O)N3CCCCC3)ccc21
inactive: growth inhibition [1] -3.87% | growth inhibition [2] -20.1% | viability increase [3] -8.11% | viability [4] 72.2% | viability [5] 69.8% | inhibition [6] 0.625% | RAM network inhibition [7] 2.45%

Clc1ccc(-c2nc(-c3ccccn3)no2)cc1Cl
inactive: growth inhibition [1] -4.08% | growth inhibition [2] 0.26% | viability increase [3] -4.17% | viability [4] 72.6% | viability [5] 67.7% | inhibition [6] 2.6% | RAM network inhibition [7] 3.88%

CCN(CC)CCCN1C(=O)C(O)=C(C(=O)c2ccc(C)o2)C1c1cccs1 (centres undefined)
inactive: growth inhibition [1] 0.37% | growth inhibition [2] -6.93% | viability increase [3] -4.04% | viability [4] 97.5% | viability [5] 96.2% | inhibition [6] 2.01% | RAM network inhibition [7] 2.8%

Cc1cc(Nc2ccc3c(c2)OCCO3)n2nc(C)nc2n1
inactive: growth inhibition [1] -5.2% | growth inhibition [2] 11.4% | viability increase [3] -2.09% | viability [4] 106% | viability [5] 102% | inhibition [6] 2.84% | RAM network inhibition [7] 1.45%

COC(=O)c1ccc2c(c1)NC(=O)C1CCCN21 (centres undefined)
inactive: growth inhibition [1] 7.72% | growth inhibition [2] 12.4% | viability increase [3] -0.72% | viability [4] 91.2% | viability [5] 89.8% | inhibition [6] 0.305% | RAM network inhibition [7] -1.29%

CSC1=N/C(=C\c2ccc(C)o2)C(=O)S1
inactive: growth inhibition [1] -2.35% | growth inhibition [2] 1.15% | viability increase [3] -2.31% | viability [4] 104% | viability [5] 102% | inhibition [6] 0.93% | RAM network inhibition [7] -0.21%

N#CC1=C2SCN(Cc3ccccc3)CN2C(=O)CC1c1cccs1 (centres undefined)
inactive: growth inhibition [1] 9.16% | growth inhibition [2] 30.2% | viability increase [3] -2.91% | viability [4] 94.3% | viability [5] 86% | inhibition [6] 0.535% | RAM network inhibition [7] 4.04%

CCOc1ccc(Nc2ncnc3c2cnn3-c2ccccc2)cc1
inactive: growth inhibition [1] -3.8% | growth inhibition [2] 3.48% | viability increase [3] 2.06% | viability [4] 106% | viability [5] 108% | inhibition [6] 1.29% | RAM network inhibition [7] 2.91%

COc1cccc(C2C(C(=O)OCc3ccccc3)=C(C)Nc3ncnn32)c1OC (centres undefined)
inactive: growth inhibition [1] -8.96% | growth inhibition [2] 1.86% | viability increase [3] 0.73% | viability [4] 103% | viability [5] 83.5% | inhibition [6] 2.32% | RAM network inhibition [7] 4.9%

Cc1ccc2cc(CCNC(=O)C3CCCC3)c(=O)[nH]c2c1
inactive: growth inhibition [1] -7.07% | growth inhibition [2] -9.72% | viability increase [3] 1.09% | viability [4] 107% | viability [5] 98.2% | inhibition [6] 3.17% | RAM network inhibition [7] 4.58%

COC(=O)C(C(=O)OC)C(C(C)C)C(C(=O)OC)C(=O)OC
inactive: growth inhibition [1] -8.23% | growth inhibition [2] -9.04% | viability increase [3] -1.49% | viability [4] 101% | viability [5] 98.2% | inhibition [6] 1.07% | RAM network inhibition [7] 3.68%

Cc1cc(C)n(-c2nncc(-c3ccccc3)n2)n1
inactive: growth inhibition [1] 14% | growth inhibition [2] 34.6% | viability increase [3] -2.22% | viability [4] 98.9% | viability [5] 95.6% | inhibition [6] 1.86% | RAM network inhibition [7] 0.92%

COc1ccc(C2C(C(=O)Nc3ccccn3)=C(C)Nc3ncnn32)c(OC)c1 (centres undefined)
inactive: growth inhibition [1] -8.54% | growth inhibition [2] -6.24% | viability increase [3] -1.04% | viability [4] 101% | viability [5] 92.1% | inhibition [6] 2.48% | RAM network inhibition [7] 7.85%

CC(=O)NC1(c2ccccc2)CCN(Cc2nnnn2C(C)(C)C)CC1
inactive: growth inhibition [1] -11.8% | growth inhibition [2] -17.9% | viability increase [3] -0.8% | viability [4] 102% | viability [5] 96% | inhibition [6] 3.53% | RAM network inhibition [7] 1.62%

Cc1cccc(OCC(=O)NCc2ccncc2)c1C
inactive: growth inhibition [1] -7.54% | growth inhibition [2] -7.64% | viability increase [3] -1.63% | viability [4] 99.4% | viability [5] 104% | inhibition [6] 0.525% | RAM network inhibition [7] 4.22%

CCCN1Cc2cccc(C(=O)Nc3ccc4c(c3)OCCO4)c2C1=O
inactive: growth inhibition [1] 0.22% | growth inhibition [2] -5.64% | viability increase [3] 0.47% | viability [4] 106% | viability [5] 97.2% | inhibition [6] 1.35% | RAM network inhibition [7] 2.75%

CCn1c(C2CC(=O)N(Cc3ccccc3)C2)nc2ccccc21 (centres undefined)
inactive: growth inhibition [1] 7.85% | growth inhibition [2] 7.52% | viability increase [3] -2.06% | viability [4] 102% | viability [5] 91.3% | inhibition [6] -0.3% | RAM network inhibition [7] 4.25%

CCC(C)OC(=O)C1=C(C)NC(=O)NC1c1ccc(F)cc1 (centres undefined)
inactive: growth inhibition [1] -8.18% | growth inhibition [2] -18.7% | viability increase [3] -2.13% | viability [4] 97% | viability [5] 92.7% | inhibition [6] 1.36% | RAM network inhibition [7] 2.77%

CCCOc1cccc(C(=O)Nc2cccc(NC(=O)c3ccco3)c2)c1
inactive: growth inhibition [1] -11.2% | growth inhibition [2] -14.9% | viability increase [3] -3.58% | viability [4] 85.3% | viability [5] 91.6% | inhibition [6] 1.04% | RAM network inhibition [7] 8.68%

CCn1c(SCC(=O)Nc2ccccc2C(=O)OC)nc2c1c(=O)n(C)c(=O)n2C
inactive: growth inhibition [1] -6.03% | growth inhibition [2] -4.93% | viability increase [3] -3.55% | viability [4] 92% | viability [5] 86.6% | inhibition [6] 3.68% | RAM network inhibition [7] 5.2%
